Assay [1] concerns the target Tyrosine-protein phosphatase non-receptor type 6 (Homo sapiens) (UniProt P29350). In words: Induction of PTPN6 in human Hs578T cells assessed as inhibition of STAT3 phosphorylation at 3 uM after 16 hrs by Western blotting analysis in presence of pervanadate. The class given is cell-based. Conditions: Hs-578T. A digest of the protocol:
(§1)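 HS578T and SUM149PT cells treated for 16 h without or with increasing pervanadate as a phosphatase inhibitor; JAK1/2 inhibitor CP690550 run in parallel. Lysates immunoblotted for phospho-STAT3 (Y705), with β-actin as loading control.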
(In general: Immunoblotting shows a protein as a band on a membrane.)

For assay [2] the target is unchanged. As to the kind of experiment: Induction of PTPN6 in human SUM149PT cells assessed as inhibition of STAT3 phosphorylation at 3 uM after 16 hrs by Western blotting analysis in presence of pervanadate. The class given is cell-based. A digest of the protocol: as §1

Calls of active or inactive are those of the source. No cut-off for these calls is given here.

Sequence of Tyrosine-protein phosphatase non-receptor type 6 (Homo sapiens) (P29350 whole entry): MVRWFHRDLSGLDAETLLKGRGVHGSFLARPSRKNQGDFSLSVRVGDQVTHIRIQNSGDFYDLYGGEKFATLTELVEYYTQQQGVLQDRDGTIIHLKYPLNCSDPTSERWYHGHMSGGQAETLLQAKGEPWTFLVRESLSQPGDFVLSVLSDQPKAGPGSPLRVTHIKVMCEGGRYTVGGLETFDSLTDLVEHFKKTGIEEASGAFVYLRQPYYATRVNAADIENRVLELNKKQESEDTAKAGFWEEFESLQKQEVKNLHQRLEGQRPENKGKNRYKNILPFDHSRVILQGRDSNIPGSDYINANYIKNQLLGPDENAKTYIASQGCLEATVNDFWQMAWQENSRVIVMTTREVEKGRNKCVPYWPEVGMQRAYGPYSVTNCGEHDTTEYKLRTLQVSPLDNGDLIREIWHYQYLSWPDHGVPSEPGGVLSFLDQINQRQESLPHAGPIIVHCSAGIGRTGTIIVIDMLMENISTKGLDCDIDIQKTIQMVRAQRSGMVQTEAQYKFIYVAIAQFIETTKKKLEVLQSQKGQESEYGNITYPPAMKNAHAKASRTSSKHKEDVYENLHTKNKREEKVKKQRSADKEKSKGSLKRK

`C[C@@H]1CCN(C(=O)CC#N)C[C@@H]1N(C)c1ncnc2[nH]ccc12`: the inhibition result in assay [1] and in assay [2] was “Active” throughout.
